The nature of data set [1]: Cytotoxicity test. It is filed as cell-based. As to conditions: African green monkey, uninfected Vero cells. In outline:
(§1)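 Stocks of 50 mg/mL in DMSO, with antibiotic–antimycotic added, were diluted twofold in DMEM. Cells at 2 × 10⁵ cells/mL were grown 24 h at 37 °C under 5% CO₂ to confluence, then exposed 72 h. Morphology was scored daily by inverted microscopy. Viable cells were counted by 0.4% trypan blue exclusion after trypsinisation. CC50 halves OD492 of treated versus untreated uninfected cells. Triplicates.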

The subject of data set [2] is herpes simplex virus type 1 (HSV-1). The data set can be described thus: Plaque assay for antiviral activity, Vero cells. It is filed as cell-based. As to conditions: for IC50: Human alphaherpesvirus 1, Vero; for mean % of reduction, herpes simplex virus type-1: nontoxic dose, viral titers 1 × 10^5, 1 × 10^6, 1 × 10^7.
Data set [3] has as its target USP7 enzyme (Homo sapiens, UniProt Q93009). The data set is described as follows: USP7 Inhibitor Screening Assay Kit. In kind it is biochemical. The conditions noted are these: for inhibition at 0.1 µg/mL / inhibition at 1 µg/mL / inhibition at 10 µg/mL / inhibition at 100 µg/mL: read-out: inhibition percentage against USP7. In outline:
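Human recombinant USP7 from a commercial kit was stabilised with DTT and used at 0.4 ng/µL. Ub-AMC substrate was diluted 400-fold in 1× assay buffer, test compound or inhibitor buffer was added, and the enzyme started the reaction. After 30 min at room temperature with rotation, fluorescence was read at 360 nm excitation and 460 nm emission, minus blank.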

Data set [4] has as its system Vero. The data set is described as follows: Cytotoxicity test. It is filed as cell-based. As to conditions: Vero cell line. In outline:
as §1

For data set [5], the system named is Hep-2. The data set is described as follows: Cytotoxicity test. It is filed as cell-based. As to conditions: Hep-2 cell line. An outline of the steps: as §1
Data set [6] deals with BGM. The data set is described as follows: Cytotoxicity test. It is filed as cell-based. The conditions noted are these: for nontoxic dose: BGM cell line. In outline:
as §1

In data set [7] the test system is FRHK-4. The data set is described as follows: Cytotoxicity test. In kind it is cell-based. The conditions noted are these: FRHK-4 cell line. In outline: as §1
Data set [8] has as its system Huh 7.5. The data set can be described thus: Cytotoxicity test. In kind it is cell-based. The conditions noted are these: Huh 7.5 cell line. An outline of the steps: as §1
The test system of data set [9] is adenovirus type 7 (HAdV7). The data set is described as follows: Plaque assay for antiviral activity, Hep-2 cells. It is filed as cell-based. The conditions noted are these: for mean % of reduction, adenovirus type 7: nontoxic dose, viral titers 1 × 10^5, 1 × 10^6, 1 × 10^7. An outline of the steps: (§2)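 Nontoxic dilutions were mixed 1:1 (100 µL each) with virus (10⁵–10⁷) for 0.5 h at 37 °C. Tenfold dilutions were plated on Hep-2 (HAdV7), FRHK-4 (HAV HM175) or BGM (CBV4), adsorbed 1 h at 37 °C under 5% CO₂, and overlaid with 2× DMEM plus 1% agarose. Plaques were fixed with formalin, stained with crystal violet and counted as pfu/mL. IC50 is the half-maximal plaque reduction; SI = CC50/IC50. Triplicates.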

Data set [10] deals with coxsackievirus B4 (CBV4). The data set is described as follows: Plaque assay for antiviral activity, BGM cells. It is filed as cell-based. The conditions noted are these: for SI: CC50/IC50 ratio; for mean % of reduction, coxsackievirus B4: nontoxic dose, viral titers 1 × 10^5, 1 × 10^6, 1 × 10^7. In outline:
as §2

Data set [11] deals with hepatitis A virus (HAV) HM175. The data set is described as follows: Plaque assay for antiviral activity, FRHK-4 cells. In kind it is cell-based. The conditions noted are these: for mean % of reduction, hepatitis A virus HM175: nontoxic dose, viral titers 1 × 10^5, 1 × 10^6, 1 × 10^7. In outline:
as §2

Data set [12] concerns HCVcc genotype 4. The data set can be described thus: Antiviral bioassay against ED-43/SG-Feo. The conditions noted are these: for mean % of reduction, HCVcc genotype 4: nontoxic dose, viral titers 1 × 10^5, 1 × 10^6, 1 × 10^7. It is filed as cell-based, hepatitis C virus genotype 4a.
Data set [13] in a line: Cytotoxicity test. In kind it is cell-based. As to conditions: human, uninfected Hep-2 cells. An outline of the steps: as §1
Data set [14] in a line: Cytotoxicity test. It is filed as cell-based. The conditions noted are these: African green monkey, uninfected BGM cells. In outline:
as §1

A short description of data set [15]: Cytotoxicity test. In kind it is cell-based. As to conditions: rhesus monkey, uninfected FRHK-4 cells. In outline:
as §1

Data set [16] is described as follows: Cytotoxicity test. In kind it is cell-based. The conditions noted are these: human, uninfected Huh 7.5 cells. An outline of the steps: as §1

By CC50 is commonly meant the concentration at which the toxic effect on the cells reaches its halfway point. As usually defined, the IC50 is the concentration at which inhibition is half-maximal. A high value points to weaker potency. As usually defined, the inhibition is the change of the read-out against control, counted positive when it falls.

Molecules are shown by their SMILES. Values after ≈ are worked out from the molar mass of the structure shown.

Chain of USP7 enzyme (Q93009 whole entry): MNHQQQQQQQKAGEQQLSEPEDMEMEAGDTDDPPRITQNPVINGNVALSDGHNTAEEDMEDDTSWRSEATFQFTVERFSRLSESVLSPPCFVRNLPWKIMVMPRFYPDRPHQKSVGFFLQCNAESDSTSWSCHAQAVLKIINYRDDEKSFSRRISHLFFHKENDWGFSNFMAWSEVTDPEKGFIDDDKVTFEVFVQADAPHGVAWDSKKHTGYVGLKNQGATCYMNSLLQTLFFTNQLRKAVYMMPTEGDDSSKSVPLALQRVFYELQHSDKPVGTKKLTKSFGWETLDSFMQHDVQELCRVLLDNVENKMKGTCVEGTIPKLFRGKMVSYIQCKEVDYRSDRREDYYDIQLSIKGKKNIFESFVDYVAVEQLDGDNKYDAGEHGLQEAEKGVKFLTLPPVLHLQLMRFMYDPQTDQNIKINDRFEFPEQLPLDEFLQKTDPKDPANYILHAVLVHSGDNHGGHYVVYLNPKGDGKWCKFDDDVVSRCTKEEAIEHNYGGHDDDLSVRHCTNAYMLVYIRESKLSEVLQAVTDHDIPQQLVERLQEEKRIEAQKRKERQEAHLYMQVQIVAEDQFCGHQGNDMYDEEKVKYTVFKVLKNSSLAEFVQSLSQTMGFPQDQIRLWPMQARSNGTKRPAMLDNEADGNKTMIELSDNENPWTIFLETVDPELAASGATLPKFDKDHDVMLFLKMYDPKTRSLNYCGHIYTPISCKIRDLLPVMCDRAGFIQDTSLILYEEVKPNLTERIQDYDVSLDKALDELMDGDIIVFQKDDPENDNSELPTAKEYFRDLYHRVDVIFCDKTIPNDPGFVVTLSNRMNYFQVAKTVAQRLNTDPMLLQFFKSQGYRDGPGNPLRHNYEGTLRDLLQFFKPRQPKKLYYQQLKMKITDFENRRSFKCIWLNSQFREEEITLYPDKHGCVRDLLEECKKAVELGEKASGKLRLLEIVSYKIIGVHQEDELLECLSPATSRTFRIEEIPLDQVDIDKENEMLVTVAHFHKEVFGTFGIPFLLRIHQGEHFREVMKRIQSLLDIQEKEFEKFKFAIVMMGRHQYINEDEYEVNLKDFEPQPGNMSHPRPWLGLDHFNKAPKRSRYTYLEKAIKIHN

In data set [1], `Nc1nc2c(ncn2COCCO)c(=O)[nH]1` [acyclovir, reference compound] had a 50% cytotoxic concentration (CC50) of 2.8 µg/mL (≈ 12.4 µM). The compound further returned an IC50 in data set [2] of 0.7 µg/mL (≈ 3.11 µM). For the same compound, in [3], it took 11 µM to reach half-maximal inhibition (IC50), the inhibition at 0.1 µg/mL turned out to be 18.7%, the inhibition at 1 µg/mL was 35% and the inhibition at 10 µg/mL came out at 71.7%. Further, the inhibition at 100 µg/mL in data set [3] turned out to be 84.5%.

Turning to `O=c1c(-c2nc3ccccc3s2)cc2c(n1NS(=O)(=O)c1ccccc1)CCCC2` [compound 7a], the nontoxic dose in data set [4] stood at 110 µg/mL; in [5], 110 µg/mL; in data set [6], 110 µg/mL; in data set [7], 110 µg/mL; in data set [8], 100 µg/mL. Further, the CC50 in data set [6] (uninfected host cells, section Coxsackievirus B4) is 260 µg/mL (≈ 594 µM). The “mean % of reduction, herpes simplex virus type-1” value in data set [2] is 40.0%. Also, the “mean % of reduction, adenovirus type 7” value in data set [9] stood at 10.0%. In addition, the SI in data set [10] (Coxsackievirus B4) was 2.95. In data set [10] (Coxsackievirus B4), this compound gave an IC50 of 88 µg/mL (≈ 201 µM). Further, in data set [11], the “mean % of reduction, hepatitis A virus HM175” value was 30.0%. Moreover, the “mean % of reduction, HCVcc genotype 4” value in [12] stood at 30.0%.

`O=c1c(-c2nc3ccccc3s2)cc2c(n1NS(=O)(=O)c1ccc(Cl)cc1)CCCC2` [compound 7b]: the nontoxic dose in data set [4], in [5], in data set [6], in data set [7] and in [8] was 130 µg/mL throughout. Besides, in data set [2], the “mean % of reduction, herpes simplex virus type-1” value is given as “- ^a”.

Turning to `N#Cc1cc(-c2nc3ccccc3s2)c(=O)n(NS(=O)(=O)c2ccccc2)c1N` [compound 13a, N-(6-Amino-3-(benzo[d]thiazole-2-yl)-5-cyano-2-oxopyridine-1(2H)-yl)benzensulfonamide], the 50% cytotoxic concentration (CC50) in data set [1] came to 280 µg/mL (≈ 661 µM); in data set [13], 270 µg/mL (≈ 638 µM); in [14], 240 µg/mL (≈ 567 µM); in [15], 260 µg/mL (≈ 614 µM); in data set [16] it was 260 µg/mL (≈ 614 µM). Further, the nontoxic dose in data set [4] was 110 µg/mL; in data set [5], 110 µg/mL; in [6] it was 100 µg/mL; in data set [7] it was 110 µg/mL; in data set [8], 100 µg/mL. For the same compound, the SI is listed as 3.73 in [2] (CC50/IC50 ratio, Herpes Simplex Virus); 2.45 in data set [9] (CC50/IC50 ratio, Adenovirus Type 7); 2.86 in data set [10] (Coxsackievirus B4); 2.89 in data set [11] (CC50/IC50 ratio, Hepatitis A Virus HM175); 3.09 in [12] (CC50/IC50 ratio, HCVcc Genotype 4). Moreover, the half-maximal inhibitory concentration (IC50) in data set [2] is 75 µg/mL (≈ 177 µM); in data set [11] (Hepatovirus A, FRhK-4), 90 µg/mL (≈ 213 µM); in [3], 11.3 µM. Further, in [9], the “mean % of reduction, adenovirus type 7” value is reported as 50%. For the same compound, in data set [11], the “mean % of reduction, hepatitis A virus HM175” value is 60%. The “mean % of reduction, HCVcc genotype 4” value in data set [12] worked out at 56.7%. For the same compound, in [3], the inhibition at 0.1 µg/mL was determined as 11.8%. The inhibition at 1 µg/mL in data set [3] was determined as 35.8%. For the same compound, the inhibition at 10 µg/mL in data set [3] is 54%. Also, in [3], the inhibition at 100 µg/mL stood at 81.5%.

Take `N#Cc1cc(-c2nc3ccccc3s2)c(=O)n(NS(=O)(=O)c2ccc(Cl)cc2)c1N` [compound 13b, N-(6-Amino-3-(benzo[d]thiazole-2-yl)-5-cyano-2-oxopyridine-1(2H)-yl)-4-chlorobenzensulfonamide]: the nontoxic dose in data set [4], in [5], in [6], in data set [7] and in [8] was 100 µg/mL throughout. In data set [2], the “mean % of reduction, herpes simplex virus type-1” value came to 26.7%. Also, the “mean % of reduction, adenovirus type 7” value in [9] is given as 16.7%. Moreover, the “mean % of reduction, coxsackievirus B4” value in [10] turned out to be 30.0%. The “mean % of reduction, hepatitis A virus HM175” value in [11] was found to be 26.7%. For the same compound, the “mean % of reduction, HCVcc genotype 4” value in data set [12] amounted to 26.7%.

Consider `Cc1ccc(S(=O)(=O)Nn2c(N)c(C#N)cc(-c3nc4ccccc4s3)c2=O)cc1` [compound 13c, N-(6-Amino-3-(benzo[d]thiazole-2-yl)-5-cyano-2-oxopyridine-1(2H)-yl)-4-methylbenzensulfonamide], for which the nontoxic dose in data set [4] worked out at 110 µg/mL; in [5], 110 µg/mL; in data set [6], 110 µg/mL; in data set [7] it was 110 µg/mL; in [8], 100 µg/mL. For the same compound, in data set [2], the “mean % of reduction, herpes simplex virus type-1” value was found to be 10.0%. In addition, the “mean % of reduction, adenovirus type 7” value in data set [9] is listed as 3.3%. Further, the “mean % of reduction, coxsackievirus B4” value in data set [10] is recorded as 10.0%. For the same compound, the “mean % of reduction, hepatitis A virus HM175” value in [11] is on record as 6.7%. The “mean % of reduction, HCVcc genotype 4” value in data set [12] was 10.0%.

Turning to `CCOC(=O)c1cc(-c2nc3ccccc3s2)c(=O)n(NS(=O)(=O)c2ccc(C)cc2)c1N` [compound 13f, Ethyl-2-amino-5-(benzo[d]thiazole-2-yl)-1-(4-methylphenylsulfonamido)-6-Oxo-1,6-dihydropyridine-3-carboxylate], the nontoxic dose in data set [4] was 140 µg/mL; in data set [5] it was 140 µg/mL; in [6], 130 µg/mL; in data set [7] it was 140 µg/mL; in data set [8], 140 µg/mL. Further, the “mean % of reduction, herpes simplex virus type-1” value in [2] came out at 23.3%. The “mean % of reduction, adenovirus type 7” value in data set [9] amounted to 16.7%. Also, in data set [10], the “mean % of reduction, coxsackievirus B4” value is 20.0%. In data set [11], the “mean % of reduction, hepatitis A virus HM175” value came to 20.0%. Besides, the “mean % of reduction, HCVcc genotype 4” value in [12] is on record as 20.0%.

These data come from article PMC7689895 (ACS Omega, 2020).
